Source: ChEMBL document CHEMBL1146087, “1,4-Benzodiazepines as inhibitors of respiratory syncytial virus” (J Med Chem, 2006)

Key:
HEp-2 = experiment: Cytotoxicity against Hep2 cell at 50 uM; format: functional, cell-based; conditions: Homo sapiens
Method in brief: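 Run alongside the whole-cell antiviral XTT assay, without virus, to measure compound toxicity to the cells. The read-out is XTT.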

[1] = tested on: Respiratory syncytial virus; experiment: Antiviral activity against RSV RSS in Hep2 cells by whole cell XTT assay; format: functional, organism-based; conditions: human respiratory syncytial virus, HEp-2
Method in brief: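 Primary whole-cell assay with XTT read-out of infected cells. Parallel cultures without virus were run to measure compound cytotoxicity. IC50 values were derived.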

[2] = tested on: Respiratory syncytial virus; experiment: Antiviral activity against RSV B in Hep2 cells by ELISA; format: functional, organism-based; conditions: human respiratory syncytial virus, HEp-2
[3] = tested on: Respiratory syncytial virus; experiment: Antiviral activity against RSV B in Hep2 cells by plaque assay; format: functional, organism-based; conditions: human respiratory syncytial virus, HEp-2
[4] = Tmax in Sprague-Dawley rat at 20 mg/kg, po; format: ADME, organism-based; design: dose 20 mg/kg, route oral; conditions: in vivo
[5] = tested on: Respiratory syncytial virus; experiment: Antiviral activity against RSV RSS in Hep2 cells by plaque assay; format: functional, organism-based; conditions: human respiratory syncytial virus, HEp-2
[6] = Apparent oral clearance in Sprague-Dawley rat at 20 mg/kg, po; format: ADME, organism-based; design: dose 20 mg/kg, route oral; conditions: in vivo
[7] = Half life in Sprague-Dawley rat at 20 mg/kg, po; format: ADME, organism-based; design: dose 20 mg/kg, route oral; conditions: in vivo
[8] = tested on: Respiratory syncytial virus; experiment: Antiviral activity against RSV Long in Hep2 cells by plaque assay; format: functional, organism-based; conditions: human respiratory syncytial virus, HEp-2
[9] = tested on: Respiratory syncytial virus; experiment: Antiviral activity against RSV Long in Hep2 cells by ELISA; format: functional, organism-based; conditions: human respiratory syncytial virus, HEp-2
[10] = Cmax in Sprague-Dawley rat at 20 mg/kg, po; format: ADME, organism-based; design: dose 20 mg/kg, route oral; conditions: in vivo
[11] = tested on: Respiratory syncytial virus; experiment: Antiviral activity against RSV RSS in Hep2 cells by ELISA; format: functional, organism-based; conditions: human respiratory syncytial virus, HEp-2
Rattus norvegicus [12] = experiment: Volume of distribution in Sprague-Dawley rat at 20 mg/kg, po; format: ADME, organism-based; design: dose 20 mg/kg, route oral; conditions: in vivo
[13] = Half life in Sprague-Dawley rat at 2 mg/kg, iv; format: ADME, organism-based; design: dose 2 mg/kg, route intravenous; conditions: in vivo
[14] = Cmax in Sprague-Dawley rat at 2 mg/kg, po; format: ADME, organism-based; design: dose 2 mg/kg, route oral; conditions: in vivo
[15] = Volume of distribution in Sprague-Dawley rat at 2 mg/kg, iv; format: ADME, organism-based; design: dose 2 mg/kg, route intravenous; conditions: in vivo, read-out: Vdss
[16] = Tmax in Sprague-Dawley rat at 2 mg/kg, iv; format: ADME, organism-based; design: dose 2 mg/kg, route intravenous; conditions: in vivo
[17] = Oral bioavailability in Sprague-Dawley rat at 2 mg/kg, po; format: ADME, organism-based; conditions: in vivo
Rattus norvegicus [18] = experiment: Volume of distribution in Sprague-Dawley rat at 2 mg/kg, po; format: ADME, organism-based; design: dose 2 mg/kg, route oral; conditions: in vivo
[19] = Cmax in Sprague-Dawley rat at 2 mg/kg, iv; format: ADME, organism-based; design: dose 2 mg/kg, route intravenous; conditions: in vivo
[20] = tested on: Respiratory syncytial virus; experiment: Antiviral activity against RSV A2 in Hep2 cells by plaque assay; format: functional, organism-based; conditions: human respiratory syncytial virus, A2, HEp-2
[21] = Half life in Sprague-Dawley rat at 2 mg/kg, po; format: ADME, organism-based; design: dose 2 mg/kg, route oral; conditions: in vivo
[22] = Tmax in Sprague-Dawley rat at 2 mg/kg, po; format: ADME, organism-based; design: dose 2 mg/kg, route oral; conditions: in vivo
[23] = Clearance in Sprague-Dawley rat at 2 mg/kg, iv; format: ADME, organism-based; design: dose 2 mg/kg, route intravenous; conditions: in vivo

SMILES	Activity (HEp-2)	IC50 [1]	other results
CCCOc1ccccc1C(=O)NC1N=C(c2ccccc2)c2ccccc2NC1=O (stereo unspecified)	Not toxic	40.2 µM	–
O=C(NC1N=C(c2ccccc2)c2ccc(Cl)cc2NC1=O)c1cccs1 (stereo unspecified)	Not toxic	26.7 µM	–
O=C(NC1N=C(c2cccc(Cl)c2)c2ccccc2NC1=O)c1ccco1 (stereo unspecified)	Not toxic	6.9 µM	–
COc1cc([N+](=O)[O-])ccc1C(=O)NC1N=C(c2ccccc2)c2ccccc2NC1=O (stereo unspecified)	Not toxic	–	IC50 [2]: 1.3 µM; IC50 [3]: < 0.3 µM; Tmax [4]: 3 h; IC50 [5]: 1.8 µM; CL/F [6]: 18.8 mL/min/kg; half-life [7]: 5.8 h; IC50 [8]: 0.9 µM; IC50 [9]: 1.2 µM; Cmax [10]: 1670 ng/mL; IC50 [11]: 2.5 µM; Vdss (Rattus norvegicus [12]): 9.8 L/kg
O=C1Nc2ccccc2C(c2ccccc2)=NC1N1CCOCC1 (stereo unspecified)	Not toxic	> 50 µM	–
O=C(NC1N=C(c2ccccc2)c2ccccc2NC1=O)c1ccc([N+](=O)[O-])cc1 (stereo unspecified)	Not toxic	6.7 µM	–
O=C(NC1N=C(c2ccccc2)c2ccccc2NC1=O)c1cccc(OC(F)(F)F)c1 (stereo unspecified)	Not toxic	14.6 µM	–
COc1ccccc1CNC1N=C(c2ccccc2)c2ccccc2NC1=O (stereo unspecified)	Not toxic	27.3 µM	–
O=C(NC1N=C(c2ccccc2)c2ccccc2NC1=O)c1ccco1 (stereo unspecified)	Not toxic	3.2 µM	–
COc1ccc(C2=NC(NC(=O)c3ccccc3OC)C(=O)Nc3ccccc32)cc1 (stereo unspecified)	Not toxic	> 50 µM	–
O=C(NC1N=C(c2ccccc2)c2ccccc2NC1=O)c1ccccc1OC(F)(F)F (stereo unspecified)	Not toxic	14.4 µM	–
COc1ccccc1C(=O)NC1N=C(c2ccccc2)c2ccc(C)cc2NC1=O (stereo unspecified)	Not toxic	19.2 µM	–
O=C(NC1N=C(c2ccccc2)c2ccccc2NC1=O)c1ccc(N2CCOCC2)cc1Cl (stereo unspecified)	Not toxic	3.4 µM	–
O=C(NC1N=C(c2ccccc2)c2ccccc2NC1=O)c1cccc(C(F)(F)F)c1 (stereo unspecified)	Not toxic	7.5 µM	–
CC(C)(C)C(=O)NC1N=C(c2ccccc2)c2ccccc2NC1=O (stereo unspecified)	Not toxic	16.7 µM	–
CN(C)c1ccccc1C(=O)NC1N=C(c2ccccc2)c2ccccc2NC1=O (stereo unspecified)	Not toxic	4.8 µM	–
O=C(NC1N=C(c2ccccc2)c2ccccc2NC1=O)c1ccccc1 (stereo unspecified)	Not toxic	5.5 µM	–
O=C1Nc2ccccc2C(c2ccccc2)=NC1NC(=O)N1CCOCC1 (stereo unspecified)	Not toxic	9.7 µM	–
COc1cc(Cl)ccc1C(=O)NC1N=C(c2ccccc2)c2ccccc2NC1=O (stereo unspecified)	Not toxic	5.9 µM	Tmax [4]: 1 h; CL/F [6]: 288 mL/min/kg; half-life [7]: 2.7 h; Cmax [10]: 273 ng/mL; Vdss (Rattus norvegicus [12]): 98.3 L/kg
CNc1ccccc1C(=O)NC1N=C(c2ccccc2)c2ccccc2NC1=O (stereo unspecified)	Not toxic	9.6 µM	–

SMILES	Activity (HEp-2)	IC50 [1]	other results
O=C(NC1N=C(c2ccccc2)c2ccccc2NC1=O)c1ccccc1CN1CCOCC1 (stereo unspecified)	Not toxic	20.7 µM	–
COc1cc(S(C)(=O)=O)ccc1C(=O)NC1N=C(c2ccccc2)c2ccccc2NC1=O (stereo unspecified)	Not toxic	2 µM	–
O=C(NC1N=C(c2ccccc2)c2ccccc2NC1=O)c1cccc([N+](=O)[O-])c1 (stereo unspecified)	Not toxic	7.4 µM	–
O=C1Nc2ccccc2C(c2ccccc2)=NC1NC(=O)C1CCCO1 (stereo unspecified)	Not toxic	17.4 µM	–
COc1ccc(C(=O)NC2N=C(C)c3ccccc3NC2=O)cc1 (stereo unspecified)	Not toxic	> 50 µM	–
O=C(Nc1ccccc1F)OC1N=C(c2ccccc2)c2ccccc2NC1=O (stereo unspecified)	Not toxic	16.1 µM	–
COc1ccccc1C(=O)NC1N=C(c2ccccc2F)c2cc(Cl)ccc2NC1=O (stereo unspecified)	Not toxic	26.2 µM	–
COc1ccc(C(=O)NC2N=C(c3ccccc3)c3ccccc3NC2=O)cc1 (stereo unspecified)	Not toxic	3.6 µM	–
COc1ccccc1C(=O)NC1N=C(c2ccc(F)cc2)c2ccccc2NC1=O (stereo unspecified)	Not toxic	16.5 µM	–
CCN(CC)C1N=C(c2ccccc2)c2ccccc2NC1=O (stereo unspecified)	Not toxic	> 50 µM	–
Cc1cc(C(=O)NC2N=C(c3ccccc3)c3ccccc3NC2=O)oc1C (stereo unspecified)	Not toxic	2.8 µM	–
O=C(NC1N=C(c2cccc(C(F)(F)F)c2)c2ccccc2NC1=O)c1ccco1 (stereo unspecified)	Not toxic	18.8 µM	–
O=C(NC1N=C(c2ccccc2)c2ccccc2NC1=O)C1CCCCC1 (stereo unspecified)	Not toxic	–	–
CCN(CC)C(=O)NC1N=C(c2ccccc2)c2ccccc2NC1=O (stereo unspecified)	Not toxic	20.7 µM	–
COc1ccc(F)cc1C(=O)NC1N=C(c2ccccc2)c2ccccc2NC1=O (stereo unspecified)	Not toxic	1.5 µM	Tmax [4]: 3.33 h; CL/F [6]: 981 mL/min/kg; Cmax [10]: 10.3 ng/mL
COc1cccc(C2=NC(NC(=O)c3ccccc3OC)C(=O)Nc3ccccc32)c1 (stereo unspecified)	Not toxic	> 50 µM	–
COc1ccc(C(=O)NC2N=C(c3ccccc3)c3ccccc3NC2=O)c(OC)c1 (stereo unspecified)	Not toxic	2.1 µM	–
CN1C(=O)C(NC(=O)Nc2ccccc2F)N=C(c2ccccc2)c2ccccc21 (stereo unspecified)	Not toxic	> 50 µM	–
O=C(NC1N=C(c2ccccc2)c2ccccc2NC1=O)c1ccccc1C1CCCCC1 (stereo unspecified)	Not toxic	> 50 µM	–
COc1ccccc1C(=O)NC1N=C(c2cccc(C(F)(F)F)c2)c2ccccc2NC1=O (stereo unspecified)	Not toxic	16.7 µM	–

SMILES	Activity (HEp-2)	IC50 [1]	other results
O=C(NC1N=C(C2CCCCC2)c2ccccc2NC1=O)c1ccco1 (stereo unspecified)	Not toxic	> 50 µM	–
COc1cc([N+](=O)[O-])ccc1C(=O)NC1N=C(c2ccccc2)c2ccccc2N(C)C1=O (stereo unspecified)	Not toxic	> 50 µM	–
COc1cccc(C(=O)NC2N=C(c3ccccc3)c3ccccc3NC2=O)c1 (stereo unspecified)	Not toxic	6.6 µM	–
O=C(NC1N=C(c2ccccc2F)c2cc(Cl)ccc2NC1=O)c1ccco1 (stereo unspecified)	Not toxic	41.3 µM	–
CN1CCN(C(=O)NC2N=C(c3ccccc3)c3ccccc3NC2=O)CC1 (stereo unspecified)	Not toxic	9.3 µM	–
COc1ccc2c(c1)C(c1ccccc1)=NC(NC(=O)c1ccccc1OC)C(=O)N2 (stereo unspecified)	Not toxic	> 50 µM	–
O=C(NC1N=C(c2ccc(C(F)(F)F)cc2)c2ccccc2NC1=O)c1ccco1 (stereo unspecified)	Not toxic	> 50 µM	–
COc1cc([N+](=O)[O-])ccc1C(=O)N(C)C1N=C(c2ccccc2)c2ccccc2NC1=O (stereo unspecified)	Not toxic	25.1 µM	–
COc1ccc(CNC2N=C(c3ccccc3)c3ccccc3NC2=O)cc1 (stereo unspecified)	Not toxic	–	–
CCOc1ccccc1C(=O)NC1N=C(c2ccccc2)c2ccccc2NC1=O (stereo unspecified)	Not toxic	3.6 µM	–
O=C(NC1N=C(c2ccccc2)c2ccccc2NC1=O)c1cccs1 (stereo unspecified)	Not toxic	5.6 µM	–
O=C(Nc1ccccc1F)NC1N=C(C2CCCCC2)c2ccccc2NC1=O (stereo unspecified)	Not toxic	> 50 µM	–
O=C(Nc1ccccc1F)NC1N=C(c2ccccc2)c2ccccc2NC1=O (stereo unspecified)	Not toxic	3.3 µM	half-life [13]: 3.7 h; IC50 [2]: 1.9 µM; Cmax [14]: 386 ng/mL; IC50 [3]: 0.75 µM; Vd [15]: 2.5 L/kg; Tmax [16]: 4.8 min; bioavailability [17]: 76%; IC50 [5]: 3 µM; Vdss (Rattus norvegicus [18]): 7.5 L/kg; IC50 [8]: 2.2 µM; IC50 [9]: 2.5 µM; Cmax [19]: 1530 ng/mL; IC50 [20]: 2.8 µM; half-life [21]: 8.1 h; IC50 [11]: 2.7 µM; Tmax [22]: 2.6 h
COc1ccccc1C(=O)NC1N=C(c2ccccc2)c2cc(Cl)ccc2NC1=O (stereo unspecified)	Not toxic	6.1 µM	–
COc1ccccc1C(=O)NC1N=C(c2ccc(C(F)(F)F)cc2)c2ccccc2NC1=O (stereo unspecified)	Not toxic	> 50 µM	–
COc1ccccc1C(=O)NC1N=C(c2ccccc2)c2ccccc2NC1=O (stereo unspecified)	Not toxic	2.3 µM	half-life [13]: 0.4 h; Cmax [14]: 19.3 ng/mL; clearance [23]: 71.2 mL/min/kg; Vd [15]: 2.4 L/kg; Tmax [16]: 4.8 min; bioavailability [17]: 4%; Cmax [19]: 798 ng/mL; Tmax [22]: 0.8 h
COc1cc2c(cc1OC)C(c1ccccc1)=NC(NC(=O)c1ccccc1OC)C(=O)N2 (stereo unspecified)	Not toxic	> 50 µM	–
CC(C)C(=O)NC1N=C(c2ccccc2)c2ccccc2NC1=O (stereo unspecified)	Not toxic	9.5 µM	–
